Assay results of several laboratories.
Protocols differ between the studies behind these lines.
Cnr2: Cannabinoid receptor 2 (Cnr2, Mus musculus, UniProt P47936)
G protein-coupled receptor 88: G protein-coupled receptor 88 (Homo sapiens, UniProt Q9GZN0)
SLCO1B3: Solute carrier organic anion transporter family member 1B3 (SLCO1B3, Homo sapiens, UniProt Q9NPD5)

Compound	target	assay	system	setting	quantity	value
O=c1[nH]c2ccccc2n1C1CCN(CCCC(c2ccc(F)cc2)c2ccc(F)cc2)CC1	Signal transducer and activator of transcription 5B, SH2 (STAT5B, Homo sapiens, UniProt P51692)	protein-protein interaction, inhibitor, FP			IC50	75.1 µM
OCCCCO	Cytochrome P450 2E1 (Cyp2e1, Rattus norvegicus, UniProt P05182)	enzyme activity, inhibitor	Fischer 344 rat, liver microsomes	30 min	IC50	5800 µM
Cc1c(C(=O)c2cccc3ccccc23)c2cccc3c2n1[C@H](CN1CCOCC1)CO3	Cnr2	ligand displacement, radioligand		cell membranes	Ki	0.0058 µM
CCCCOc1ccc([C@@H](CO)C(=O)N[C@H](C)c2ccccc2)cc1	G protein-coupled receptor 88	cAMP, agonist, TR-FRET			EC50	5.13 µM
O=C[C@H](C[C@@H]1CCNC1=O)NC(=O)[C@H](CC1CCCCC1)NC(=O)c1cc2ccccc2[nH]1	Procathepsin L (CTSL, Homo sapiens, UniProt P07711)	enzyme activity, inhibitor			IC50	0.00021 µM
CC(C)(C)[C@H](NC(=O)C(F)(F)F)C(=O)N1C[C@H]2[C@@H]([C@H]1C(=O)N[C@H](C#N)C[C@@H]1CCNC1=O)C2(C)C	SLCO1B3	transporter uptake, inhibitor			Ki	283 µM
CCCCCOc1ccc([C@@H](CO)C(=O)N[C@H](C)c2ccccc2)cc1	G protein-coupled receptor 88	cAMP, agonist, TR-FRET			EC50	3.24 µM
CCCCCCC(C)(C)c1cc(O)c2c(c1)OC(C)(C)[C@@H]1CC=C(C)C[C@@H]21	Cnr2	ligand displacement, radioligand		cell membranes	Ki	0.0014 µM
CCOC(=O)c1cncn1[C@H](C)c1ccccc1	SLCO1B3	transporter uptake, inhibitor, fluorescence	CHO	30 min, pH 7.4	IC50	> 100 µM
